# From ChEMBL document CHEMBL1687848, “In vitro effect of qnrA1, qnrB1, and qnrS1 genes on fluoroquinolone activity against isogenic Escherichia coli isolates with mutations in gyrA and parC” (2011)
# Key:
# Type in all cases: functional
# Escherichia coli [1] = assay: Antibacterial activity against qnrS gene expressing Escherichia coli ATCC 25922 harboring ParC S80R mutant and pBK-QnrS1 by broth microdilution method
# Escherichia coli [2] = assay: Antibacterial activity against Escherichia coli ATCC 25922 harboring ParC S80R mutant by broth microdilution method
# Escherichia coli [3] = assay: Antibacterial activity against qnrS gene expressing Escherichia coli ATCC 25922 harboring GyrA S83L mutant and pBK-QnrS1 by broth microdilution method
# Escherichia coli [4] = assay: Antibacterial activity against qnrB gene expressing Escherichia coli ATCC 25922 harboring GyrA S83L mutant and pBK-QnrB1 by broth microdilution method
# Escherichia coli [5] = assay: Antibacterial activity against qnrA gene expressing Escherichia coli ATCC 25922 harboring GyrA S83L mutant and pBK-QnrA1 by broth microdilution method
# Escherichia coli [6] = assay: Antibacterial activity against qnrB gene expressing Escherichia coli ATCC 25922 harboring ParC S80R mutant and pBK-QnrB1 by broth microdilution method
# Escherichia coli [7] = assay: Antibacterial activity against qnrA gene expressing Escherichia coli ATCC 25922 harboring ParC S80R mutant and pBK-QnrA1 by broth microdilution method
# Escherichia coli [8] = assay: Antibacterial activity against Escherichia coli ATCC 25922 expressing qnrA gene and pBK-QnrA1 by broth microdilution method
# Escherichia coli [9] = assay: Antibacterial activity against Escherichia coli ATCC 25922 expressing qnrB gene and pBK-QnrB1 by broth microdilution method
# Escherichia coli [10] = assay: Antibacterial activity against Escherichia coli ATCC 25922 expressing qnrS gene and pBK-QnrS1 by broth microdilution method
# Escherichia coli [11] = assay: Antibacterial activity against Escherichia coli ATCC 25922 by broth microdilution method
# Escherichia coli [12] = assay: Antibacterial activity against Escherichia coli ATCC 25922 harboring GyrA S83L mutant by broth microdilution method
# Escherichia coli [13] = assay: Antibacterial activity against Escherichia coli ATCC 25922 harboring GyrA S83L mutant and ParC S80R mutant by broth microdilution method
# Escherichia coli [14] = assay: Antibacterial activity against qnrS gene expressing Escherichia coli ATCC 25922 harboring ParC S80R mutant, ParC S80R mutant and pBK-QnrS1 by broth microdilution method
# Escherichia coli [15] = assay: Antibacterial activity against Escherichia coli ATCC 25922 expressing qnrB gene and pBK-QnrB1 assessed as mutant prevention concentration
# Escherichia coli [16] = assay: Antibacterial activity against Escherichia coli ATCC 25922 harboring GyrA S83L mutant assessed as mutant prevention concentration
# Escherichia coli [17] = assay: Antibacterial activity against qnrA gene expressing Escherichia coli ATCC 25922 harboring GyrA S83L mutant and pBK-QnrA1 assessed as mutant prevention concentration
# Escherichia coli [18] = assay: Antibacterial activity against qnrB gene expressing Escherichia coli ATCC 25922 harboring GyrA S83L mutant and pBK-QnrB1 assessed as mutant prevention concentration
# Escherichia coli [19] = assay: Antibacterial activity against qnrS gene expressing Escherichia coli ATCC 25922 harboring GyrA S83L mutant and pBK-QnrS1 assessed as mutant prevention concentration
# Escherichia coli [20] = assay: Ratio of mutant prevention concentration to MIC for Escherichia coli ATCC 25922 expressing qnrA gene and pBK-QnrA1
# How it was run: (§1)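 MIC: broth microdilution per CLSI, in duplicate. The ratio is MPC over MIC. Strains are E. coli ATCC 25922 or its GyrA Ser83Leu gene-replacement mutant, with qnr genes on pBK-CMV introduced by electroporation.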
# Escherichia coli [21] = assay: Ratio of mutant prevention concentration to MIC for Escherichia coli ATCC 25922 harboring GyrA S83L mutant; how it was run: as §1
# Escherichia coli [22] = assay: Ratio of mutant prevention concentration to MIC for qnrA gene expressing Escherichia coli ATCC 25922 harboring GyrA S83L mutant and pBK-QnrA1; how it was run: as §1
# Escherichia coli [23] = assay: Ratio of mutant prevention concentration to MIC for qnrB gene expressing Escherichia coli ATCC 25922 harboring GyrA S83L mutant and pBK-QnrB1; how it was run: as §1
# Escherichia coli [24] = assay: Ratio of mutant prevention concentration to MIC for qnrS gene expressing Escherichia coli ATCC 25922 harboring GyrA S83L mutant and pBK-QnrS1; how it was run: as §1
# Escherichia coli [25] = assay: Antibacterial activity against Escherichia coli ATCC 25922 assessed as earliest time required to resistant colonies visible one step below mutant prevention concentration
# Escherichia coli [26] = assay: Antibacterial activity against Escherichia coli ATCC 25922 expressing qnrA gene and pBK-QnrA1 assessed as earliest time required to resistant colonies visible one step below mutant prevention concentration
# Escherichia coli [27] = assay: Antibacterial activity against Escherichia coli ATCC 25922 expressing qnrB gene and pBK-QnrB1 assessed as earliest time required to resistant colonies visible one step below mutant prevention concentration
# Escherichia coli [28] = assay: Antibacterial activity against Escherichia coli ATCC 25922 expressing qnrS gene and pBK-QnrS1 assessed as earliest time required to resistant colonies visible one step below mutant prevention concentration
# Escherichia coli [29] = assay: Antibacterial activity against Escherichia coli ATCC 25922 harboring GyrA S83L mutant assessed as earliest time required to resistant colonies visible one step below mutant prevention concentration
# Escherichia coli [30] = assay: Antibacterial activity against qnrA gene expressing Escherichia coli ATCC 25922 harboring GyrA S83L mutant and pBK-QnrA1 assessed as earliest time required to resistant colonies visible one step below mutant prevention concentration
# Escherichia coli [31] = assay: Antibacterial activity against Escherichia coli ATCC 25922 assessed as resistant colonies recovered one step below mutant prevention concentration
# How it was run: (§2)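 Resistant colonies recovered from Mueller-Hinton plates one concentration step below the MPC for each fluoroquinolone were retested for MIC. Mutants taken from plated concentrations closest to the MPC had the QRDRs of gyrA and parC analysed.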
# Escherichia coli [32] = assay: Antibacterial activity against Escherichia coli ATCC 25922 expressing qnrA gene and pBK-QnrA1 assessed as resistant colonies recovered one step below mutant prevention concentration; how it was run: as §2
# Escherichia coli [33] = assay: Antibacterial activity against Escherichia coli ATCC 25922 expressing qnrB gene and pBK-QnrB1 assessed as resistant colonies recovered one step below mutant prevention concentration; how it was run: as §2
# Escherichia coli [34] = assay: Antibacterial activity against Escherichia coli ATCC 25922 harboring GyrA S83L mutant assessed as resistant colonies recovered one step below mutant prevention concentration; how it was run: as §2
# Escherichia coli [35] = assay: Antibacterial activity against qnrA gene expressing Escherichia coli ATCC 25922 harboring GyrA S83L mutant and pBK-QnrA1 assessed as resistant colonies recovered one step below mutant prevention concentration; how it was run: as §2
# Escherichia coli [36] = assay: Antibacterial activity against qnrS gene expressing Escherichia coli ATCC 25922 harboring GyrA S83L mutant and pBK-QnrS1 assessed as resistant colonies recovered one step below mutant prevention concentration; how it was run: as §2
smiles,measurement,setting,value
CCn1cc(C(=O)O)c(=O)c2cc(F)c(N3CCNCC3)cc21 [NORFLOXACIN],MBC,Escherichia coli [1],0.5 µg/mL
same,MIC,Escherichia coli [1],0.5 µg/mL
same,MBC,Escherichia coli [2],0.03 µg/mL
same,MIC,Escherichia coli [2],0.03 µg/mL
same,MBC,Escherichia coli [3],4 µg/mL
same,MIC,Escherichia coli [3],2 µg/mL
same,MBC,Escherichia coli [4],1 µg/mL
same,MIC,Escherichia coli [4],1 µg/mL
same,MBC,Escherichia coli [5],2 µg/mL
same,MIC,Escherichia coli [5],2 µg/mL
same,MBC,Escherichia coli [6],0.5 µg/mL
same,MIC,Escherichia coli [6],0.5 µg/mL
same,MBC,Escherichia coli [7],2 µg/mL
same,MIC,Escherichia coli [7],0.5 µg/mL
same,MBC,Escherichia coli [8],1 µg/mL
same,MIC,Escherichia coli [8],0.5 µg/mL
same,MBC,Escherichia coli [9],0.5 µg/mL
same,MIC,Escherichia coli [9],0.25 µg/mL
same,MBC,Escherichia coli [10],1 µg/mL
same,MIC,Escherichia coli [10],0.5 µg/mL
same,MBC,Escherichia coli [11],0.03 µg/mL
same,MIC,Escherichia coli [11],0.015 µg/mL
same,MBC,Escherichia coli [12],0.5 µg/mL
same,MIC,Escherichia coli [12],0.125 µg/mL
same,MBC,Escherichia coli [13],2 µg/mL
same,MIC,Escherichia coli [13],2 µg/mL
same,MBC,Escherichia coli [14],16 µg/mL
same,MIC,Escherichia coli [14],8 µg/mL
same,Activity,Escherichia coli [15],8 µg/mL
same,Activity,Escherichia coli [16],8 µg/mL
same,Activity,Escherichia coli [17],16 µg/mL
same,Activity,Escherichia coli [18],16 µg/mL
same,Activity,Escherichia coli [19],32 µg/mL
same,Ratio,Escherichia coli [20],16
same,Ratio,Escherichia coli [21],32
same,Ratio,Escherichia coli [22],16
same,Ratio,Escherichia coli [23],16
same,Ratio,Escherichia coli [24],16
same,Time,Escherichia coli [25],48 h
same,Time,Escherichia coli [26],24 h
same,Time,Escherichia coli [27],48 h
same,Time,Escherichia coli [28],24 h
same,Time,Escherichia coli [29],24 h
same,Time,Escherichia coli [30],24 h
same,MIC,Escherichia coli [31],0.25 µg/mL
same,MIC,Escherichia coli [32],1 µg/mL
same,MIC,Escherichia coli [33],0.5 µg/mL
same,MIC,Escherichia coli [34],2 µg/mL
same,MIC,Escherichia coli [35],8 µg/mL
same,MIC,Escherichia coli [36],2 µg/mL
